Where two headings read alike, the source gives them in different places. Values belong to the substance of their own block, whether it stands above or below them.
Columns and labels:
Co(II)-HDAC8 [1] = biological target: T1, Co(II)-HDAC8 (Homo sapiens, UniProt Q9BY41); assay: Optimized continuous coupled acetate assay, HDAC8-catalyzed deacetylation; format: biochemical; conditions: Figure 5 legend, 100 μM peptide
T1 sequence (Q9BY41 1-377): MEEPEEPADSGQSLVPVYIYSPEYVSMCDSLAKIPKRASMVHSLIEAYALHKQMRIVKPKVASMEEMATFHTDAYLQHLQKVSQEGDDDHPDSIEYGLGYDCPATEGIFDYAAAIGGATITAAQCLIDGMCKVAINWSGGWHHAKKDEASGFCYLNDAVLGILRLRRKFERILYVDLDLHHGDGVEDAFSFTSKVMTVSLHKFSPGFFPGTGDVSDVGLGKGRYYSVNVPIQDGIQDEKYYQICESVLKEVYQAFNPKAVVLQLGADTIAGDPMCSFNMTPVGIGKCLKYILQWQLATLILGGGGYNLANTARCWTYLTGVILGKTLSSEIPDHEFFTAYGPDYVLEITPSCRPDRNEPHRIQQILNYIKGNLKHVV
How it was run: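 Continuous coupled format in EDTA-stripped plates. Mixed 2:1 with Ac-KGGAKac-NH₂ (100 μM final). Started with Co(II)-HDAC8 (0.5–1 μM final). Rate taken from time-dependent NADH fluorescence (ex 340/em 460 nm).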

HDAC3/NCOR1 = HDAC3/NCOR1 (Homo sapiens, UniProt O15379+O75376); assay: Optimized stopped coupled acetate assay, HDAC3/NCOR1-catalyzed deacetylation; format: biochemical; conditions: 100 μM peptide, 0.5 μM HDAC3/NCOR1
Sequence of HDAC3/NCOR1 (O15379 whole entry): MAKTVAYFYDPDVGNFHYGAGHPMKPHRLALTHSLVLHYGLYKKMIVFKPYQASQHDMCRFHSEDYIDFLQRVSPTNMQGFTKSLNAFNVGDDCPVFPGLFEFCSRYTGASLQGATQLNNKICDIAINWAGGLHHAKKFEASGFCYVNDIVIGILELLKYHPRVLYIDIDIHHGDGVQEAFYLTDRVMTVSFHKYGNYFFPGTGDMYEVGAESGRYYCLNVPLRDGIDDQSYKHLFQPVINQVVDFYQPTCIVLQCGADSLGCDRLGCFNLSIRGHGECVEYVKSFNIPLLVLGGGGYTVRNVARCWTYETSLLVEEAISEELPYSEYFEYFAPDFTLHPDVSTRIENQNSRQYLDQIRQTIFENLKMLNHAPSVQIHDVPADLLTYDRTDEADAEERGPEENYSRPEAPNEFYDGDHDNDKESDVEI
Sequence of HDAC3/NCOR1 (O75376 395-489 partner limits assumed): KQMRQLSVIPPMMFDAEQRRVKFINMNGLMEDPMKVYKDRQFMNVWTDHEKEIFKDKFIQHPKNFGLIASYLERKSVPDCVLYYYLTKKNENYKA
How it was run: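 Started with 0.5 μM HDAC3/NCOR1 and quenched with 0.37% HCl at 0, 30, 60 and 90 min. Flash frozen at −80°C, then neutralised with 0.6% NaHCO₃. Pre-equilibrated ACS/citrate synthase/MDH coupler mix (ATP, NAD⁺, CoA, malate) added, 40 min at RT. NADH fluorescence read at ex 340/em 460 nm.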

Co(II)-HDAC8 [2] = biological target: T1, Co(II)-HDAC8; format: biochemical; conditions: for substrate inhibition at higher peptide concentrations: peptide 0 – 1600 μM; for effect of pre-incubation of the peptide with Chelex 100 on observed activity: ~6 % (v/v) Chelex 100, room temperature, three hours
HDAC8 [3] = conditions: HDAC8-catalyzed deacetylation; ref [25]; cited from earlier work
Co(II)-HDAC8 [4] = biological target: T1, Co(II)-HDAC8; assay: Fluorescamine assay, HDAC8-catalyzed deacetylation; format: biochemical; conditions: 200 μM peptide, 0.5 μM HDAC8, 30°C
How it was run: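 Started with 0.5 μM HDAC8 and quenched with 1 μM TSA at 0, 30, 60 and 90 min. Enzyme removed by 10K filtration. Flow-through mixed with 1 M boric acid pH 9 and fluorescamine, 10 min at RT. Fluorescence read at ex 340/em 460 nm against an N-α-acetyl lysine methyl ester standard curve (0–5 μM).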

HDAC8 [5] = assay: Inhibition of HDAC8 activity by magnesium; format: biochemical, human; conditions: 2 mM magnesium, continuous assay conditions; Figure S2
[6] = Michaelis-Menten fit, stopped coupled assay, 30°C, pH 8

Substance: Ac-KGGAKac-NH2
initial rate for deacetylation (Co(II)-HDAC8 [1]; 0.5 μM Co(II)-HDAC8): 0.011 ± 0.00041 µM/s
initial rate for deacetylation (Co(II)-HDAC8 [1]; 1 μM Co(II)-HDAC8): 0.022 ± 0.00043 µM/s
initial rate of deacetylation (HDAC3/NCOR1): 0.015 ± 0.0016 µM/s
ΔΔG‡ (kcat/KM) (Co(II)-HDAC8 [2]; Ac-KGGAKac-NH2 compared to Ac-KGGAKac-COO^−): 1.6 kal/mol
initial rate for deacetylation (Co(II)-HDAC8 [2]; Figure 5 legend, side-by-side stopped assay, 0.5 μM Co(II)-HDAC8, 100 μM peptide): 0.018 ± 0.0021 µM/s
kcat/KM enhancement relative to Ac-KGGAKac-COO^− peptide (Co(II)-HDAC8 [2]; amide vs carboxylate): 9 fold
substrate inhibition at higher peptide concentrations (Co(II)-HDAC8 [2]; stopped coupled assay): modest to substantial inhibition was observed at higher peptide concentrations
effect of pre-incubation of the peptide with Chelex 100 on observed activity (Co(II)-HDAC8 [2]): no effect

ΔΔG‡ (kcat/KM) (Co(II)-HDAC8 [2]; Ac-KGGAKac-methylcoumarin compared to the C-terminal carboxylate peptide): 2.3 kcal/mol
Substance: Ac-KGGAKac-methylcoumarin [reference compound]
kcat/KM (HDAC8 [3]): 2800 M⁻¹ s⁻¹

increase of net transition state stabilization (Co(II)-HDAC8 [2]; addition of tryptophan or methylcoumarin moiety to the peptide): 0.42 to 2.1 kJ/mol
effect of pre-incubation of the peptide with Chelex 100 on observed activity (Co(II)-HDAC8 [2]): no effect
Substance: Ac-KGGAKacW-NH2
substrate inhibition at higher peptide concentrations (Co(II)-HDAC8 [2]; stopped coupled assay): modest to substantial inhibition was observed at higher peptide concentrations

Substance: Ac-KGGAKac-COO^−
lowering of kcat/KM relative to methylcoumarin peptide (Co(II)-HDAC8 [2]; C-terminal carboxylate vs methylcoumarin): 50 fold
Km (Co(II)-HDAC8 [2]; [6]): 730 µM
kcat (Co(II)-HDAC8 [2]; [6]): 0.041 s⁻¹
kcat/KM (Co(II)-HDAC8 [2]; [6]): 56 M⁻¹ s⁻¹
deacetylation rate (Co(II)-HDAC8 [2]; coupled acetate assay, 200 μM peptide, 0.5 μM HDAC8): 0.0021 ± 0.0003 µM/s
deacetylation rate (Co(II)-HDAC8 [4]): 0.0027 ± 0.0008 µM/s

Substance: magnesium
inhibition of HDAC8 activity (HDAC8 [5]): ~ 2 fold

Reference: paper PMC4470474 (Analytical biochemistry, 2014)
